Active and inactive are the calls of the source. The calls are words filed in the database; no cut-off is given here.
Key:
[1] = system: Nucleic Acid; assay: Inhibition of Escherichia coli pBR322 DNA cleavage after 16 hrs by RED100-restriction endonuclease digestion assay; type: nucleic-acid assay
Procedure, shortened: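 pBR322 DNA was preincubated with compound at final 2, 4, 8, 16 and 32 µM for 16 h at 37 °C. BamHI (10 U/µl) in BamHI buffer was then added for 2 h at 37 °C. Products were separated on agarose in 0.5× Tris–acetate EDTA at 80 V for 1 h and stained with ethidium bromide. Cut and uncut DNA served as controls.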

[2] = system: SNB-75; assay: Growth inhibition of human SNB75 cells after 24 hrs by MTT assay; type: functional; settings: SNB-75, 24 h
[3] = system: OVCAR-4; assay: Growth inhibition of human OVCAR4 cells after 24 hrs by MTT assay; type: functional; settings: OVCAR-4, 24 h
[4] = system: A549; assay: Growth inhibition of human A549 cells after 24 hrs by MTT assay; type: functional; settings: A549, 24 h
[5] = system: MCF7; assay: Cell cycle arrest in human MCF7 cells assessed as accumulation at G0 phase at 2 uM after 24 hrs using propidium iodide staining by flow cytometry; type: functional
Procedure, shortened: (§1)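 MCF-7 cells were grown in DMEM with 10% fetal calf serum, penicillin and streptomycin, at 37 °C in 5% CO2. They were treated for 24 h at 2 and 4 µM, with DMSO-treated cells as controls. Cells were trypsinised, fixed in ice-cold 70% ethanol at 4 °C for 30 min, and RNaseA-treated at 37 °C for 30 min. Phases were read by flow cytometry.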

[6] = system: SNB-19; assay: Growth inhibition of human SNB19 cells after 24 hrs by MTT assay; type: functional; settings: SNB-19, 24 h
[7] = system: RXF 393; assay: Growth inhibition of human RXF393 cells after 24 hrs by MTT assay; type: functional; settings: RXF 393, 24 h
[8] = system: NCI-H23; assay: Growth inhibition of human NCI-H23 cells after 24 hrs by MTT assay; type: functional; settings: NCI-H23, 24 h
[9] = system: MCF7; assay: Induction of apoptosis in human MCF7 cells assessed as increase of caspase 9 activation at 4 uM after 1 hr by fluorimetry based assay; type: functional, cell-based
[10] = system: MCF7; assay: Growth inhibition of human MCF7 cells after 24 hrs by MTT assay; type: functional; settings: MCF7, 24 h
[11] = system: MCF7; assay: Increase of cytosolic cytochrome c level in human MCF7 cells at 4 uM after 24 hrs by Western blot analysis; type: functional, cell-based
Procedure, shortened: (§2)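 MCF-7 cells were grown in DMEM with 10% FCS and penicillin/streptomycin at 37 °C in 5% CO2, then treated for 24 h. Cells were lysed in ice-cold RIPA buffer with protease inhibitors and NaF. Protein was measured by Bradford assay, and 30 µg per lane was run on 12% SDS-PAGE and transferred to PVDF. Antibody steps: primary at 4 °C overnight, HRP secondary 1:2000, chemiluminescent detection.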

[12] = system: NCI-H226; assay: Growth inhibition of human NCI-H226 cells after 24 hrs by MTT assay; type: functional; settings: NCI-H226, 24 h
[13] = system: UACC-62; assay: Growth inhibition of human UACC62 cells after 24 hrs by MTT assay; type: functional; settings: UACC-62, 24 h
[14] = system: MCF7; assay: Cell cycle arrest in human MCF7 cells assessed as accumulation at G1 phase at 4 uM after 24 hrs using propidium iodide staining by flow cytometry; type: functional; procedure, shortened: as §1
[15] = system: MCF7; assay: Increase of PARP cleavage in human MCF7 cells at 4 uM after 24 hrs by Western blot analysis; type: functional, cell-based; procedure, shortened: as §2
[16] = system: TK-10; assay: Growth inhibition of human TK10 cells after 24 hrs by MTT assay; type: functional; settings: TK-10, 24 h
[17] = system: MCF7; assay: Cell cycle arrest in human MCF7 cells assessed as accumulation at G2/M phase at 4 uM after 24 hrs using propidium iodide staining by flow cytometry; type: functional; procedure, shortened: as §1
[18] = system: HCC 2998; assay: Growth inhibition of human HCC2998 cells after 24 hrs by MTT assay; type: functional; settings: HCC 2998, 24 h
[19] = system: MCF7; assay: Increase of cytosolic cytochrome c level in human MCF7 cells at 2 uM after 24 hrs by Western blot analysis; type: functional, cell-based; procedure, shortened: as §2
[20] = system: LOX IMVI; assay: Growth inhibition of human LOXIMVI cells after 24 hrs by MTT assay; type: functional
[21] = Growth inhibition of human Hs 578T cells after 24 hrs by MTT assay; type: functional
[22] = system: OVCAR-8; assay: Growth inhibition of human OVCAR8 cells after 24 hrs by MTT assay; type: functional; settings: OVCAR-8, 24 h
[23] = system: NCI-H522; assay: Growth inhibition of human NCI-H522 cells after 24 hrs by MTT assay; type: functional; settings: NCI-H522, 24 h
[24] = system: T47D; assay: Growth inhibition of human T47D cells after 24 hrs by MTT assay; type: functional
[25] = system: MOLT-4; assay: Growth inhibition of human MOLT4 cells after 24 hrs by MTT assay; type: functional; settings: MOLT-4, 24 h
[26] = system: OVCAR-3; assay: Growth inhibition of human OVCAR-3 cells after 24 hrs by MTT assay; type: functional; settings: OVCAR-3, 24 h
[27] = system: MCF7; assay: Increase of PARP cleavage in human MCF7 cells at 2 uM after 24 hrs by Western blot analysis; type: functional, cell-based; procedure, shortened: as §2
[28] = system: MCF7; assay: Cytotoxicity against human MCF7 cells at 2 uM after 24 hrs by MTT assay relative to control; type: functional
Procedure, shortened: (§3)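 MCF-7 cells were seeded at 10,000 cells/well in DMEM with 10% fetal calf serum. They were exposed to 0.5, 1, 2 and 4 µM for 24 h. MTT reduction to formazan was read at 570 nm, with untreated controls taken as 100% viability. DMSO-treated cells served as an additional control.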

[29] = system: CCRF-CEM; assay: Growth inhibition of human CCRF-CEM cells after 24 hrs by MTT assay; type: functional
[30] = system: MCF7; assay: Cytotoxicity against human MCF7 cells at 4 uM after 24 hrs by MTT assay relative to control; type: functional, cell-based; procedure, shortened: as §3
[31] = system: EKVX; assay: Growth inhibition of human EKVX cells after 24 hrs by MTT assay; type: functional
[32] = system: SN12C; assay: Growth inhibition of human SN12C cells after 24 hrs by MTT assay; type: functional
[33] = system: SR; assay: Growth inhibition of human SR cells after 24 hrs by MTT assay; type: functional
[34] = system: UACC-257; assay: Growth inhibition of human UACC257 cells after 24 hrs by MTT assay; type: functional; settings: UACC-257, 24 h
[35] = system: SK-MEL-28; assay: Growth inhibition of human SK-MEL-28 cells after 24 hrs by MTT assay; type: functional; settings: SK-MEL-28, 24 h

## COc1cc2c(cc1OCCCOc1ccc(-c3cc4ccccc4c4ccccc34)cc1)N=C[C@@H]1CCCN1C2=O
[1]
  inhibition: Dose-dependent effect
[2]
  GI50: 210 nM
[3]
  GI50: 580 nM
[4]
  GI50: 720 nM
[5]
  Activity: 4.47%
[6]
  GI50: 1160 nM
[7]
  GI50: 240 nM
[8]
  GI50: 1410 nM
[9]
  Activity: Active
[10]
  GI50: 170 nM
[11]
  Activity: Active
[12]
  GI50: 1170 nM
[13]
  GI50: 630 nM
[14]
  Activity: 75.33%
[15]
  Activity: Active
[16]
  GI50: 600 nM
[17]
  Activity: 3.94%
[18]
  GI50: 1210 nM
[19]
  Activity: Active
[20]
  GI50: 1020 nM
[21]
  GI50: 1020 nM
[22]
  GI50: 420 nM
[23]
  GI50: 120 nM
[24]
  GI50: 80 nM
[25]
  GI50: 180 nM
[26]
  GI50: 250 nM
[27]
  Activity: Active
[28]
  Activity: <=50%
[29]
  GI50: 130 nM
[30]
  Activity: Active
[31]
  GI50: 1050 nM
[32]
  GI50: 510 nM
[33]
  GI50: 220 nM
[34]
  GI50: 1360 nM
[35]
  GI50: 1260 nM
